Data set [1] relates to Mus musculus. Briefly: MST of mitomycin 2 mg/kg treated group x 100/MST of untreated control group at a dose of 25 mg/kg in L1210 leukemic mice. Type of data set: functional. Summed up:
(§1)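 Reference group of 8 B6D2F1 mice bearing ip-grafted 10⁵ L1210 cells (day 0), given mitomycin 2 mg/kg in distilled water ip on days 1, 5 and 9. Controls were 12 mice given vehicle only. Mortality was followed daily with autopsy. Ref I = mitomycin-group MST × 100/control MST, run alongside each test experiment.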

A short description of data set [2]: Ratio, I x 100/ref I at a dose of 20 mg/kg in L1210 leukemic mice. In kind it is functional. In a few lines:
(§2)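 Male B6D2F1 mice, 3 months old, received 10^5 L1210 cells ip on day 0. Dosing was ip on days 1, 5 and 9 in 20% aqueous Tween 80, 0.1–0.2 mL per 20 g, with 8 mice per group. There were 12 vehicle controls and 8 mice given mitomycin 2 mg/kg ip in water. Daily mortality was recorded, with autopsies. Ratio = treated-group MST ×100/reference-group MST; Wilcoxon, p<0.05.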

Data set [3] is described as follows: Lethal dose in L1210 leukemic mice, by administering compound intraperitoneally. Type of data set: toxicity, organism-based. The settings on record: mouse, in vivo, ip. In a few lines:
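Male B6D2F1 mice (3 months old) received 10⁵ L1210 leukemia cells ip on day 0. One day later they were given compound ip. Mortality was recorded daily for 9 days and the acute LD50 expressed in mg/kg.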

For data set [4], the system named is Mus musculus. Briefly: MST of mitomycin 2 mg/kg treated group x 100/MST of untreated control group at a dose of 20 mg/kg in L1210 leukemic mice. In kind it is functional. In a few lines: as §1
Data set [5] has as its system Mus musculus. Briefly: Median survival time of treated group / untreated group, when 25 mg/kg compound is administered intraperitoneally in L1210 leukemic mice. In kind it is functional. The settings on record: route intraperitoneal. In a few lines:
(§3)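 Male 3-month-old B6D2F1 mice, 10⁵ L1210 cells ip on day 0. Compound was given ip on days 1, 5 and 9 in aqueous 20% Tween 80 (0.1–0.2 mL per 20 g), 8 mice per group. Twelve vehicle controls. Daily mortality with autopsy to assign leukemic versus toxic death. I = treated MST × 100/control MST. Wilcoxon test, p < 0.05; active if I > 125 and p < 0.05.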

The test system of data set [6] is Mus musculus. Briefly: Median survival time of treated group / untreated group, when 20 mg/kg compound is administered intraperitoneally in L1210 leukemic mice. The conditions noted are these: route intraperitoneal. Type of data set: functional. Summed up: as §3
Data set [7] can be described thus: Ratio, I x 100/ref I at a dose of 25 mg/kg in L1210 leukemic mice. Type of data set: functional. Summed up: as §2
Data set [8] in a line: Ratio of acute lethal dose to the efficient dose 40 mg/kg. In kind it is functional. In a few lines: (§4)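 Ratio of acute LD50 to efficient dose. LD50 came from single ip dosing one day after ip grafting of 10⁵ L1210 cells in B6D2F1 mice, with 9-day mortality. The efficient dose came from ip treatment on days 1, 5 and 9 in the median-survival test.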
The test system of data set [9] is Mus musculus. Briefly: MST of mitomycin 2 mg/kg treated group x 100/MST of untreated control group at a dose of 40 mg/kg in L1210 leukemic mice. Type of data set: functional. Summed up:
as §1

The subject of data set [10] is Mus musculus. Briefly: MST of mitomycin 2 mg/kg treated group x 100/MST of untreated control group at a dose of 35 mg/kg in L1210 leukemic mice. In kind it is functional. In a few lines:
as §1

The subject of data set [11] is Mus musculus. Briefly: Median survival time of treated group / untreated group, when 65 mg/kg compound is administered intraperitoneally in L1210 leukemic mic. In kind it is functional. The settings on record: route intraperitoneal. Summed up: as §3
Data set [12] can be described thus: Ratio of acute lethal dose to the efficient dose 65 mg/kg. In kind it is functional. Summed up:
as §4

Data set [13] can be described thus: Ratio of acute lethal dose to the efficient dose 30 mg/kg. Type of data set: functional. Summed up:
as §4

Data set [14] deals with Mus musculus. Briefly: Median survival time of treated group / untreated group, when 40 mg/kg compound is administered intraperitoneally in L1210 leukemic mice. The settings on record: route intraperitoneal. In kind it is functional. Summed up:
as §3

Data set [15] is described as follows: Ratio, I x 100/ref I at a dose of 35 mg/kg in L1210 leukemic mice. In kind it is functional. In a few lines:
as §2

Data set [16] in a line: Ratio, I x 100/ref I at a dose of 65 mg/kg in L1210 leukemic mice. Type of data set: functional. Summed up: as §2
Data set [17] can be described thus: Ratio of acute lethal dose to the efficient dose 35 mg/kg. In kind it is functional. Summed up:
as §4

Data set [18] is described as follows: Ratio, I x 100/ref I at a dose of 40 mg/kg in L1210 leukemic mice. Type of data set: functional. Summed up:
as §2

Data set [19] has as its system Mus musculus. Briefly: MST of mitomycin 2 mg/kg treated group x 100/MST of untreated control group at a dose of 65 mg/kg in L1210 leukemic mice. Type of data set: functional. In a few lines:
as §1

The subject of data set [20] is Mus musculus. Briefly: Median survival time of treated group / untreated group, when 35 mg/kg compound is administered intraperitoneally in L1210 leukemic mice. In kind it is functional. The conditions noted are these: route intraperitoneal. In a few lines:
as §3

Data set [21] concerns Mus musculus. Briefly: MST of mitomycin 2 mg/kg treated group x 100/MST of untreated control group at a dose of 50 mg/kg in L1210 leukemic mice. In kind it is functional. Summed up:
as §1

Data set [22] concerns Mus musculus. Briefly: MST of mitomycin 2 mg/kg treated group x 100/MST of untreated control group at a dose of 30 mg/kg in L1210 leukemic mice. In kind it is functional. In a few lines: as §1
A short description of data set [23]: Ratio, I x 100/ref I at a dose of 15 mg/kg in L1210 leukemic mice. In kind it is functional. In a few lines:
as §2

A short description of data set [24]: Ratio, I x 100/ref I at a dose of 100 mg/kg in L1210 leukemic mice. In kind it is functional. Summed up:
as §2

Data set [25] has as its system Mus musculus. Briefly: MST of mitomycin 2 mg/kg treated group x 100/MST of untreated control group at a dose of 15 mg/kg in L1210 leukemic mice. Type of data set: functional. Summed up:
as §1

Data set [26] deals with Mus musculus. Briefly: Median survival time of treated group / untreated group, when 30 mg/kg compound is administered intraperitoneally in L1210 leukemic mice. Type of data set: functional. The conditions noted are these: route intraperitoneal. Summed up: as §3
The test system of data set [27] is Mus musculus. Briefly: MST of mitomycin 2 mg/kg treated group x 100/MST of untreated control group at a dose of 100 mg/kg in L1210 leukemic mice. Type of data set: functional. Summed up: as §1
Data set [28] is described as follows: Ratio, I x 100/ref I at a dose of 50 mg/kg in L1210 leukemic mice. In kind it is functional. Summed up:
as §2

The subject of data set [29] is Mus musculus. Briefly: Median survival time of treated group / untreated group, when 15 mg/kg compound is administered intraperitoneally in L1210 leukemic mice. Type of data set: functional. The settings on record: route intraperitoneal. Summed up:
as §3

Data set [30] has as its system Mus musculus. Briefly: Median survival time of treated group / untreated group, when 50 mg/kg compound administered intraperitoneally in L1210 leukemic mice. Type of data set: functional. The conditions noted are these: route intraperitoneal. In a few lines:
as §3

The nature of data set [31]: Ratio, I x 100/ref I at a dose of 30 mg/kg in L1210 leukemic mice. Type of data set: functional. Summed up:
as §2

The structures appear in SMILES notation. Several values for one entry are separate records, joined by “and”; a condition that tells them apart may be missing. Equal entries are not always repeated.

A word on the LD50: it is the dose at which mortality reaches 50%. Low readings indicate greater toxicity, high ones lower toxicity.

As to `CC(C)NC(=O)OCc1c(COC(=O)NC(C)C)c(-c2ccsc2)n2c1CCC2`, the “Ref I oncostatic index” value in the data set with Mus musculus [1] is listed as 162; in the data set on Mus musculus [4], 139. For the same compound, the Ratio in [2] and in data set [7] was 72 throughout. The same compound registered an LD50 in data set [3] of 65 mg/kg. In addition, the Oncostatic index in the data set on Mus musculus [5] came out at 117; with Mus musculus [6] it was 100.

Take `CNC(=O)OCc1c(COC(=O)NC)c(-c2cccs2)n2c1CCC2`: the Ratio is on record as 3 in data set [8]; 1.8 in [12]; 1.7 in data set [13]; 100 in [15]; 100 in data set [16]; 3.4 in [17]. Moreover, the Ratio in [18] is 100. For the same compound, the entries for the “Ref I oncostatic index” value in the data set with Mus musculus [9], with Mus musculus [10] and with Mus musculus [19] were 138, 167 and 125, respectively. Moreover, the Oncostatic index in the data set on Mus musculus [11] was 125; in the data set with Mus musculus [14], 138; in the data set with Mus musculus [20], 167. The compound also displayed a median lethal dose (LD50) in [3] of 120 mg/kg.

As for `CC(=O)OCc1c(COC(C)=O)c(-c2cccs2)n2c1CCC2`, the “Ref I oncostatic index” value in the data set with Mus musculus [21] was determined as 136; in the data set with Mus musculus [22] it was 140; in the data set on Mus musculus [25] it was 121; in the data set with Mus musculus [27], 125. Also, the Ratio stood at 83 in data set [23], 80 in data set [24], 92 in data set [28] and 86 in data set [31]. The Oncostatic index with Mus musculus [26] is 114 and 100; with Mus musculus [29], 100; in the data set with Mus musculus [30], 117. In data set [3], this compound gave an LD50 of 80 mg/kg.

Source of the values: ChEMBL document CHEMBL1124400, “Synthesis and evaluation of antileukemic activity of 5-thienyl- or 5-(2-furyl)-2,3-dihydro-6,7-bis(hydroxymethyl)-1H-pyrrolizine bis(alkylcarbamates) and derivatives” (J Med Chem, 1989).
